# Results taken from ChEMBL document CHEMBL1122744, “2-Chloroethyl (methylsulfonyl)methanesulfonate and related (methylsulfonyl)methanesulfonates. Antineoplastic activity in vivo” (J Med Chem, 1984).
# Columns and labels:
# Mus musculus [1] = experiment: Median survival time of the treated control groups, in which there are no 30-day survivors at dose 100 mg/kg in exp1; assay type: functional
# Mus musculus [2] = experiment: Median survival time of the untreated control groups, in which there are no 30-day survivors at dose 100 mg/kg in exp1; assay type: functional
# Mus musculus [3] = experiment: Median survival time of the treated control groups, in which there are no 30-day survivors at dose 50 mg/kg in exp1; assay type: functional
# Mus musculus [4] = experiment: Mortality by day 5 expressed as number of mice died to the total treated at dose 50 mg/kg in exp1; 0/6; assay type: ADME, organism-based; design: dose 50 mg/kg; conditions: in vivo
# Mus musculus [5] = experiment: Mortality by day 5 expressed as number of mice died to the total treated at dose 100 mg/kg in exp1; 2/6; assay type: ADME, organism-based; design: dose 100 mg/kg; conditions: in vivo
# Mus musculus [6] = experiment: Change in weight by day 5, obtained by subtracting treated groups of animals minus control groups of animals at dose 25 mg/kg in exp1.; assay type: functional
# Method in brief: (§1)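 Mice were inoculated ip with 10^6 P388 leukemia cells on day 0, when treated and control mice weighed 19–22 g. Treatment was given ip once daily on days 1–5, within about 5 min of preparing the solution or suspension. Groups of six (occasionally five) were treated, with 30 untreated inoculated mice as controls. The day-5 weight change is the mean treated change minus the mean control change.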
# Mus musculus [7] = experiment: Median survival time of the untreated control groups, in which there are no 30-day survivors at dose 50 mg/kg in exp1; assay type: functional
# [8] = Ratio of median survival times for non-survivors at dose 50 mg/kg in exp1; assay type: functional; design: unit: %
# Method in brief: (§2)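 Mice were inoculated ip with 10^6 P388 leukemia cells on day 0. Groups of six (occasionally five) were dosed ip qd on days 1–5 with fresh suspensions; 30 mice served as untreated controls. Deaths were recorded daily up to day 60. T/C% compares the median survival of treated non-survivors (<60 days) with the control median. Medians used grouped data when there were no 30-day survivors, otherwise ungrouped data. t = toxic.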
# [9] = Ratio of median survival times for non-survivors at dose 100 mg/kg in exp1; assay type: functional; design: unit: %; method in brief: as §2
# Mus musculus [10] = experiment: Mortality by day 5 expressed as number of mice died to the total treated at dose 25 mg/kg in exp1; 0/6; assay type: ADME, organism-based; design: dose 25 mg/kg; conditions: in vivo
# Mus musculus [11] = experiment: Median survival time of the untreated control groups, in which there are no 30-day survivors at dose 25 mg/kg in exp1; assay type: functional
# Mus musculus [12] = experiment: Change in weight by day 5, obtained by subtracting treated groups of animals minus control groups of animals at dose 100 mg/kg in exp1.; assay type: functional; method in brief: as §1
# Mus musculus [13] = experiment: Mortality by day 5 expressed as number of mice died to the total treated at dose 100 mg/kg in exp1; 6/6; assay type: ADME, organism-based; design: dose 100 mg/kg; conditions: in vivo
# Mus musculus [14] = experiment: Median survival time of the treated control groups, in which there are no 30-day survivors at dose 25 mg/kg in exp1; assay type: functional
# Mus musculus [15] = experiment: Median survival time of the treated control groups, in which there are no 30-day survivors at dose 12 mg/kg in exp1; assay type: functional
# Mus musculus [16] = experiment: Median survival time of the treated control groups, in which there are no 30-day survivors at dose 12 mg/kg in exp2; assay type: functional
# Mus musculus [17] = experiment: Change in weight by day 5, obtained by subtracting treated groups of animals minus control groups of animals at dose 25 mg/kg in exp2; assay type: functional; method in brief: as §1
# [18] = Ratio of median survival times for non-survivors at dose 6 mg/kg in exp2; assay type: functional
# Mus musculus [19] = experiment: Median survival time of the untreated control groups, in which there are no 30-day survivors at dose 6 mg/kg in exp1; assay type: functional
# Mus musculus [20] = experiment: Change in weight by day 5, obtained by subtracting treated groups of animals minus control groups of animals at dose 6 mg/kg in exp2; assay type: functional
# Method in brief: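 Mice were inoculated ip with 10^6 P388 leukemia cells on day 0 and weighed 19–22 g that day. Compound was given ip once daily on days 1–5, within about 5 min of preparing the solution or suspension, to groups of six (occasionally five). Thirty inoculated untreated mice served as controls. The value is the average weight change of treated mice minus that of controls on day 5.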
# [21] = Ratio of median survival times for non-survivors at dose 6 mg/kg in exp1; assay type: functional
# Mus musculus [22] = experiment: Change in weight by day 5, obtained by subtracting treated groups of animals minus control groups of animals at dose 6 mg/kg in exp1.; assay type: functional; method in brief: as §1
# Mus musculus [23] = experiment: Median survival time of the treated control groups, in which there are no 30-day survivors at dose 6 mg/kg in exp1; assay type: functional
# Mus musculus [24] = experiment: Mortality by day 5 expressed as number of mice died to the total treated at dose 6 mg/kg in exp2; 0/6; assay type: ADME, organism-based; design: dose 6 mg/kg; conditions: in vivo
# [25] = Ratio of median survival times for non-survivors at dose 12 mg/kg in exp1; assay type: functional; method in brief: as §2
# Mus musculus [26] = experiment: Median survival time of the untreated control groups, in which there are no 30-day survivors at dose 25 mg/kg in exp2; assay type: functional
# Mus musculus [27] = experiment: Median survival time of the treated control groups, in which there are no 30-day survivors at dose 6 mg/kg in exp2; assay type: functional
# Mus musculus [28] = experiment: Mortality by day 5 expressed as number of mice died to the total treated at dose 25 mg/kg in exp2; 4/6; assay type: ADME, organism-based; design: dose 25 mg/kg; conditions: in vivo
# Mus musculus [29] = experiment: Mortality by day 5 expressed as number of mice died to the total treated at dose 6 mg/kg in exp1; 0/5; assay type: ADME, organism-based; design: dose 6 mg/kg; conditions: in vivo
# Mus musculus [30] = experiment: Change in weight by day 5, obtained by subtracting treated groups of animals minus control groups of animals at dose 12 mg/kg in exp2; assay type: functional; method in brief: as §1
# Mus musculus [31] = experiment: Mortality by day 5 expressed as number of mice died to the total treated at dose 12 mg/kg in exp2; 1/6; assay type: ADME, organism-based; design: dose 12 mg/kg; conditions: in vivo
# [32] = Ratio of median survival times for non-survivors at dose 25 mg/kg in exp2; t= toxic; assay type: ADME, organism-based; design: dose 25 mg/kg; conditions: in vivo
# Mus musculus [33] = experiment: Change in weight by day 5, obtained by subtracting treated groups of animals minus control groups of animals at dose 12 mg/kg in exp1; assay type: functional; method in brief: as §1
# Mus musculus [34] = experiment: Median survival time of the untreated control groups, in which there are no 30-day survivors at dose 12 mg/kg in exp1; assay type: functional
# Mus musculus [35] = experiment: Median survival time of the untreated control groups, in which there are no 30-day survivors at dose 6 mg/kg in exp2; assay type: functional
# [36] = Median survival time of the untreated control groups, in which there are no 30-day survivors at dose 12 mg/kg in exp2; assay type: functional
# [37] = Ratio of median survival times for non-survivors at dose 25 mg/kg in exp1; t= toxic; assay type: ADME, organism-based; design: dose 25 mg/kg; conditions: in vivo
# [38] = Ratio of median survival times for non-survivors at dose 12 mg/kg in exp2; assay type: functional; method in brief: as §2
# Mus musculus [39] = experiment: Mortality by day 5 expressed as number of mice died to the total treated at dose 12 mg/kg in exp1; 0/6; assay type: ADME, organism-based; design: dose 12 mg/kg; conditions: in vivo
# Mus musculus [40] = experiment: Mortality by day 5 expressed as number of mice died to the total treated at dose 25 mg/kg in exp1; 6/6; assay type: ADME, organism-based; design: dose 25 mg/kg; conditions: in vivo
smiles,measurement,setting,value
CS(=O)(=O)OCCBr,Median survival time,Mus musculus [1],11.8
same,Median survival time,Mus musculus [2],11.1
same,Median survival time,Mus musculus [3],12.3
same,Mortality,Mus musculus [4],0
same,Mortality,Mus musculus [5],2
same,Change in weight,Mus musculus [6],-0.7
same,Median survival time,Mus musculus [7],11.1
same,Ratio,[8],110
same,Ratio,[9],106
same,Mortality,Mus musculus [10],0
same,Median survival time,Mus musculus [11],11.1
same,Change in weight,Mus musculus [12],-3
same,Mortality,Mus musculus [13],6
same,Median survival time,Mus musculus [14],12
COS(=O)(=O)CS(C)(=O)=O,Median survival time,Mus musculus [15],14
same,Median survival time,Mus musculus [16],13.7
same,Change in weight,Mus musculus [17],-2.8
same,Ratio,[18],125
same,Median survival time,Mus musculus [19],10.7
same,Change in weight,Mus musculus [20],-0.8
same,Ratio,[21],135
same,Change in weight,Mus musculus [22],0
same,Median survival time,Mus musculus [23],14.5
same,Mortality,Mus musculus [24],0
same,Ratio,[25],130
same,Median survival time,Mus musculus [26],10.7
same,Median survival time,Mus musculus [27],13.4
same,Mortality,Mus musculus [28],4
same,Mortality,Mus musculus [29],0
same,Change in weight,Mus musculus [30],-2.8
same,Mortality,Mus musculus [31],1
same,Ratio,[32],Toxic
same,Change in weight,Mus musculus [33],-4.1
same,Median survival time,Mus musculus [34],10.7
same,Mortality,Mus musculus [10],0
same,Median survival time,Mus musculus [11],10.7
same,Median survival time,Mus musculus [35],10.7
same,Median survival time,[36],10.7
same,Ratio,[37],Toxic
same,Ratio,[38],128
same,Mortality,Mus musculus [39],0
same,Mortality,Mus musculus [40],6
